Measurements pooled from the literature.
Compare with care: the assays were run in different laboratories.
Target: Receptor-interacting serine/threonine-protein kinase 2 (RIPK2, Homo sapiens, UniProt O43353)

Structure (SMILES)	read-out	method	tested at	remaining binding
CCN1CCN(Cc2ccc(C(=O)Nc3ccc(C)c(Oc4ccc5c(c4)CC(=O)N5)c3)cc2C(F)(F)F)CC1	binding	competition with immobilised ligand	1 µM	100%
CN(C)c1nccc(-c2cnc3ncccn23)n1	binding	–	1 µM	98%
COc1cnc(Nc2cccc(S(N)(=O)=O)c2)nc1N1CCN(c2ccccc2)CC1	binding	competition with immobilised ligand	1 µM	100%
CO[C@H]1CC[C@H](CNc2ccc(S(=O)(=O)NC(=O)c3ccc(N4CCN(CC5=C(c6ccc(Cl)cc6)CC(C)(C)CC5)CC4)cc3Oc3cnc4[nH]ccc4c3)cc2[N+](=O)[O-])CC1	cell-free assay	competition with immobilised ligand	1 µM	85%
O=C(NCC1CCOCC1)c1n[nH]cc1NC(=O)c1c(F)cccc1F	binding	competition with immobilised ligand	1 µM	100%
CN(C)C(=O)Cn1cc(-c2nc(C3(c4ccc(-c5cnc(N)nc5)cc4)CC3)no2)cn1	cell-free assay	competition with immobilised ligand	1 µM	100%
COc1cnc(Nc2cccc(S(N)(=O)=O)c2)nc1N1CCN(c2ccccc2)C(=O)C1	binding	competition with immobilised ligand	1 µM	100%
Cc1cnc(Nc2ccc(C(=O)N3CCC(N4CCCC4)CC3)cc2)nc1-c1cc2ccccc2s1	binding	competition with immobilised ligand	1 µM	81%
CN([C@@H]1CCc2c(CC(=O)O)c3ccccc3n2C1)S(=O)(=O)c1ccc(F)cc1	cell-free assay	competition with immobilised ligand	1 µM	92%
COc1ccnn2ncc(-c3ccnc(N(C)C)n3)c12	binding	–	1 µM	100%
O=C1NC(c2ccccn2)Sc2ccccc21 (stereo not shown)	cell-free assay	competition with immobilised ligand	1 µM	100%
c1cnn2ncc(-c3ccnc(N4CCC45COC5)n3)c2c1	binding	–	1 µM	78%
C=CC(=O)N1CCC(C(=O)NCC(=O)N2CCN(c3nc(-c4cnc(N)nc4C(F)F)nc(N4CCOCC4)n3)CC2)CC1	binding	competition with immobilised ligand	1 µM	100%
CC1CCCN1c1nccc(-c2cnn3ncccc23)n1 (stereo not shown)	binding	–	1 µM	89%
c1cncc(-c2cccc(Nc3nccc(NC4CCCCC4)n3)c2)c1	binding	competition with immobilised ligand	10 µM	39%
O=C(NCc1ncc(C(F)(F)F)cc1Cl)c1ccc2c(c1)C1(CCS(=O)(=O)CC1)[C@H](C1CC1)N2S(=O)(=O)c1ccc(F)cc1	cell-free assay	competition with immobilised ligand	1 µM	100%
O=C(c1ccc(Nc2ncc(Cl)c(-c3cc4ccccc4s3)n2)cc1)N1CCC(N2CCCC2)CC1	binding	competition with immobilised ligand	1 µM	98%
CC(=O)C1=C(C)N(c2cccc(C(F)(F)F)c2)C(=O)N[C@@H]1c1ccc(C#N)nc1	cell-free assay	competition with immobilised ligand	1 µM	98.7%
C[C@H]1CCN(c2nccc(-c3cnn4ncccc34)n2)C1	binding	–	1 µM	95%
O=C(c1ccc(Nc2nccc(-c3cc4ccccc4s3)n2)cc1)N1CCC(N2CCCC2)CC1	binding	competition with immobilised ligand	1 µM	79%
N[C@H]1CCN(c2nccc(-c3cnn4ncccc34)n2)C1	binding	–	1 µM	100%
c1ccc(N2CCN(Cc3nc4ccccc4[nH]3)CC2)nc1	binding	competition with immobilised ligand	1 µM	100%
